Experimental data: ChEMBL document CHEMBL2380249, “Synthesis and evaluation of Janus type nucleosides as potential HCV NS5B polymerase inhibitors” (Bioorg Med Chem Lett, 2013)

Experiments:
[1] = system: Human immunodeficiency virus 1; assay: Antiviral activity against Human immunodeficiency virus 1 LAI infected in human PBMC; type: functional, organism-based; conditions: Human immunodeficiency virus 1, M:B_Lai
Procedure, shortened: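 HIV-1 LAI replication in primary human peripheral blood mononuclear cells, with AZT as positive control.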

[2] = system: Hepatitis C virus; assay: Antiviral activity against Hepatitis C virus infected in human HuH7 cells; type: functional, organism-based, Hepacivirus hominis; conditions: Huh-7
Procedure, shortened: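 Subgenomic HCV replicon in Huh7 cells; HCV RNA extracted and amplified to measure inhibition of replication, with cytotoxicity determined in the same cells at the same time.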

[3] = Cytotoxicity against African green monkey Vero cells; type: cell-based; conditions: chlorocebus sabaeus
[4] = Cytotoxicity against human PBMC; type: cell-based
[5] = Cytotoxicity against human HuH7 cells assessed as reduction in rRNA levels at 120 hrs by RT-PCR analysis; type: cell-based, Huh-7
[6] = Cytotoxicity against human CEM cells; type: cell-based; conditions: CEM (CCRF-CEM) cells

SMILES	EC50 [1]	EC90 [1]	EC50 [2]	EC90 [2]	CC50 [3]	CC50 [4]	CC50 at 120 h [5]	CC50 [6]
Nc1ncnc2c1c1c(=O)[nH]c(S)nc1n2[C@@H]1O[C@H](CO)[C@@H](O)[C@H]1O	9.6 µM	30.2 µM	> 10 µM	> 10 µM	43.1 µM	2.9 µM	> 10 µM	8.2 µM
C[C@@]1(O)[C@H](O)[C@@H](CO)O[C@H]1n1c2ncnc(N)c2c2c(N)ncnc21	≥ 100 µM	≥ 100 µM	> 10 µM	> 10 µM	> 100 µM	> 100 µM	> 10 µM	> 100 µM
Nc1nc2c(c(=O)[nH]1)c1c(N)ncnc1n2[C@@H]1O[C@H](CO)[C@@H](O)[C@H]1O	9.4 µM	24 µM	3 µM	22.5 µM	63.1 µM	3.1 µM	< 10 µM	20.2 µM
C[C@@]1(O)[C@H](O)[C@@H](CO)O[C@H]1n1c2ncnc(N)c2c2c(=O)[nH]c(=O)[nH]c21	> 100 µM	> 100 µM	> 10 µM	> 10 µM	> 100 µM	> 100 µM	> 10 µM	> 100 µM
Nc1ncnc2c1c1c(N)ncnc1n2[C@@H]1O[C@H](CO)[C@@H](O)[C@H]1O	> 100 µM	> 100 µM	> 10 µM	> 10 µM	82.5 µM	53.8 µM	> 10 µM	29.5 µM
Cc1cn([C@H]2C[C@H](N=[N+]=[N-])[C@@H](CO)O2)c(=O)[nH]c1=O [ZIDOVUDINE]		0.028 µM	> 10 µM	> 10 µM	53 µM	> 100 µM	> 10 µM	14.3 µM

The next lines start with results.

EC50 [1]	EC90 [1]	EC50 [2]	EC90 [2]	SMILES	CC50 [3]	CC50 [4]	CC50 at 120 h [5]	CC50 [6]
> 100 µM	> 100 µM	> 10 µM	> 10 µM	C[C@@]1(O)[C@H](O)[C@@H](CO)O[C@H]1n1c2ncnc(N)c2c2c(=O)[nH]c(S)nc21	> 100 µM	> 100 µM	> 10 µM	> 100 µM
3.3 µM	> 100 µM	3 µM	17.9 µM	C[C@@]1(O)[C@H](O)[C@@H](CO)O[C@H]1n1c2ncnc(N)c2c2c(=O)[nH]c(N)nc21	> 100 µM	92.1 µM	3 µM	36.5 µM
		> 10 µM	> 10 µM	CCOC(=O)[C@H](C)NP(=O)(OC[C@H]1O[C@@H](n2c3ncnc(N)c3c3c(N)ncnc32)[C@](C)(O)[C@@H]1O)Oc1ccccc1 (stereo partly specified)			> 10 µM	
